Data published in ChEMBL document CHEMBL1152725, “New potent imidazoisoquinolinone derivatives as anti-Trypanosoma cruzi agents: biological evaluation and structure-activity relationships” (Bioorg Med Chem, 2009).
≈ marks a conversion by molar mass, not a printed value. Calls of active or inactive are those of the source. No cut-off for these calls is given here.

Columns and labels:
Trypanosoma cruzi = assay: Antitrypanosomal activity against Trypanosoma cruzi Tulahuen 2 epimastigotes after 5 days; assay type: functional, organism-based; settings: Tulahuen 2, 120 h
Outline: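 T. cruzi Tulahuen 2 epimastigotes were grown axenically at 28 °C in BHI-tryptose with 5% FCS. Stationary-phase (5-day) cells were inoculated at 1 × 10⁶ cells/mL, with DMSO ≤0.4% final. Cultures ran 5 days with or without compound, first as a 25 µM screen and then at increasing concentrations. IC50 is the concentration halving this ratio.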

HeLa = assay: Cytotoxicity against human HeLa cells after 24 hrs by MTT assay; assay type: cell-based
Outline: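 HeLa cells were kept in DMEM with 10% FBS, penicillin and streptomycin at 37 °C and 5% CO2. Cells were seeded, and after 48 h compound was added at 4, 20 or 100 µM for 24 h. After PBS washes, cells got MTT at 0.5 mg/mL final for 4 h at 37 °C. Formazan was dissolved in isopropanol/HCl and read at 570 nm after blank subtraction. Survival is % of control, with ≥3 repeats of four samples each.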

DNA = assay: Binding affinity to calf thymus DNA at a DNA-drug molar ratio of 5:1 after 24 hrs by UV spectroscopy; assay type: nucleic-acid assay; settings: Bos taurus
Outline: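 Calf thymus DNA was prepared in 10 mM Tris–HCl pH 7.4. Compound (2 × 10⁻⁵ M, from an ethanol stock diluted with water) was mixed 1:1 by volume with the DNA solution at a 5:1 DNA-drug ratio. The mixture was rotated slowly for 24 h. UV absorbance area at maximal absorbance was compared (a24/a0), where 1 means no affinity and 0 means fully bound.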

[1] = Selectivity index, ratio of IC50 for human HeLa cells to IC50 for Trypanosoma cruzi Tulahuen 2 epimastigotes; assay type: toxicity, cell-based; settings: HeLa cells versus Trypanosoma cruzi Tulahuen 2 epimastigotes, read-out: Ratio IC50
Outline: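 Selectivity index is the HeLa IC50 divided by the IC50 against T. cruzi Tulahuen 2 epimastigotes (5-day growth assay).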

Plasmodium falciparum = assay: Antiparasitic activity against Plasmodium falciparum K1; assay type: functional, organism-based
Leishmania infantum = assay: Antiparasitic activity against Leishmania infantum; assay type: functional, organism-based
[2] = test system: Trypanosoma brucei rhodesiense; assay: Antiparasitic activity against Trypanosoma brucei rhodesiense; assay type: functional, organism-based
L6 = assay: Cytotoxicity against rat L6 cells; assay type: cell-based
Leishmania donovani = assay: Antiparasitic activity against Leishmania donovani; assay type: functional, organism-based
Onchocerca gutturosa [3] = assay: Antiparasitic activity against Onchocerca gutturosa assessed as inhibition of MTT formazan formation; assay type: functional; set-up: scale not given: the % may be the effect or the level left
Onchocerca gutturosa [4] = assay: Antiparasitic activity against Onchocerca gutturosa assessed as reduction in motility after 120 hrs; assay type: functional; set-up: scale not given: the % may be the effect or the level left

SMILES | IC50 (Trypanosoma cruzi) [µM] | IC50 (HeLa) [µM] | Activity (DNA) | selectivity ratio [1] | IC50 (Plasmodium falciparum) [µg/mL] | IC50 (Leishmania infantum) [µg/mL] | IC50 [2] [µg/mL] | IC50 (L6) [µg/mL] | Activity (Leishmania donovani) | Activity (Onchocerca gutturosa [3]) [%] | Activity (Onchocerca gutturosa [4]) [%]
Cc1ccc(NC(=S)c2c3n(c(=O)c4ccccc24)CCN3)cc1 | 1 | > 100 | 0.8 | > 100 | – | – | – | – | – | – | –
O=C(Nc1ccccc1)c1c2n(c(=O)c3ccccc13)CCN2 | 30 | > 100 | 0.8 | – | > 19.5 | > 19.5 | > 19.5 | > 19.6 | inactive | – | –
O=c1c2ccccc2cc2[nH]c3ccccc3n12 | > 25 | > 100 | 0.85 | – | – | – | – | – | – | – | –
CC(=O)N1CCn2c1c(C(=S)Nc1ccccc1)c1ccccc1c2=O | 43 | – | 0.8 | – | – | – | – | – | – | – | –
CN1CCN(C(=S)Nc2ccc(Nc3ccc([N+](=O)[O-])cc3)cc2)CC1 [AMOCARZINE] | – | – | – | – | – | – | – | – | – | 48.57 | 85.71
O=c1c2ccccc2c(C(=S)Nc2ccccc2)c2n1CCN2 | 3 | > 100 | 0.8 | > 33 | – | – | – | – | – | – | –
O=c1c2ccccc2c(C(=S)Nc2ccccn2)c2n1CCN2 | 30 | > 100 | 0.8 | – | – | – | – | – | – | – | –
Cc1ccc(C(=O)Nc2ccc(S(=O)(=O)O)c3cc(S(=O)(=O)O)cc(S(=O)(=O)O)c23)cc1NC(=O)c1cccc(NC(=O)Nc2cccc(C(=O)Nc3cc(C(=O)Nc4ccc(S(=O)(=O)O)c5cc(S(=O)(=O)O)cc(S(=O)(=O)O)c45)ccc3C)c2)c1 [SURAMIN] | – | – | – | – | – | – | 0.13 (≈ 0.1 µM) | – | – | – | –
Cc1cccc(NC(=S)c2c3n(c(=O)c4ccccc24)CCN3)c1 | 20 | > 52.5 | 0.8 | – | – | – | – | – | – | – | –
O=c1c2ccccc2c(C(=S)Nc2ccccc2)c2[nH]c3ccccc3n12 | 6.4 | 98 | 0.8 | 15 | > 19.5 | > 19.5 | > 22.7 | > 22.8 | inactive | – | –
COc1ccc(NC(=S)c2c3n(c(=O)c4ccccc24)CCN3)cc1 | 12.3 | 22 | 0.8 | 1.7 | – | – | – | – | – | – | –
O=c1c2ccccc2c(C(=S)Nc2cccc3ccccc23)c2n1CCN2 | 25 | – | 0.8 | – | – | – | – | – | – | – | –
CC1CS(=O)(=O)CCN1/N=C/c1ccc([N+](=O)[O-])o1 (stereo not given) [NIFURTIMOX] | – | 12 | – | 1.5 | – | – | – | – | – | – | –
CC/C(=C(\c1ccccc1)c1ccc(OCCN(C)C)cc1)c1ccccc1 [TAMOXIFEN] | – | – | – | – | – | – | – | 4.9 (≈ 13.2 µM) | – | – | –
O=c1c2ccccc2c(C(=S)Nc2ccc(Cl)cc2)c2n1CCN2 | 0.5 | > 90 | 0.8 | > 180 | > 22.7 | > 22.7 | > 22.7 | > 22.8 | inactive | – | –
O=c1c2ccccc2cc2n1CCN2 | > 25 | > 100 | 0.8 | – | > 10 | > 20.7 | 1.2 (≈ 6.44 µM) | > 100 | inactive | 0 | 14.29
O=c1c2ccccc2c(C(=S)NCc2ccc(Cl)cc2)c2n1CCN2 | 35 | > 90 | 0.8 | – | – | – | – | – | – | – | –
